Test results taken from ChEMBL document CHEMBL2439963, “Synthetic trimethyllysine receptors that bind histone 3, trimethyllysine 27 (H3K27me3) and disrupt its interaction with the epigenetic reader protein CBX7” (Bioorg Med Chem, 2013).

How the values were obtained:
[1] = Displacement of calixarene-LCG from synthetic H3K27me3 peptide
Outline: (§1)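 Competitive lucigenin displacement: 0.5 µM lucigenin plus 1.25 µM calixarene in 0.01 M phosphate buffer pH 7.4, titrated with Ac-capped peptide (H3K27 0–1.5 mM; H3K27me3 0–0.5 mM). Emission read at λex 369 nm, λem 485 nm. Kd fitted by cubic competitive binding equations, with host–dye constant fixed from the prior direct titration. Duplicate determinations averaged.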

[2] = Displacement of calixarene-LCG from synthetic H3K27 peptide; outline: as §1
[3] = Inhibition of synthetic H3K27me3 peptide interaction to CBX7 after 15 mins by fluorescence polarization assay
Outline: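 Calixarene was added at 0–10 mM, dissolved in water with 4 equiv NaOH. Incubated 15 min in the dark and read at ex 450/em 530 nm. mP was normalized to % complex, IC50 taken from a sigmoidal fit, triplicates averaged.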

[4] = Displacement of calixarene-LCG from synthetic H3K27me3 peptide by isothermal titration calorimetry analysis
[5] = Displacement of calixarene-LCG from synthetic H3K27 peptide by isothermal titration calorimetry analysis

COc1cccc(-c2cc3c(O)c(c2)Cc2cc(S(=O)(=O)O)cc(c2O)Cc2cc(S(=O)(=O)O)cc(c2O)Cc2cc(S(=O)(=O)O)cc(c2O)C3)c1OC showed a Kd [1] of 2.13 µM, a Kd [2] of 25 µM and an IC50 [3] of 1700 µM.
With COc1ccc(-c2cc3c(O)c(c2)Cc2cc(S(=O)(=O)O)cc(c2O)Cc2cc(S(=O)(=O)O)cc(c2O)Cc2cc(S(=O)(=O)O)cc(c2O)C3)cc1 the Kd [1] was 0.78 µM, the Kd [2] was 20 µM and the IC50 [3] was 360 µM.
With NC(=O)c1ccc(-c2cc3c(O)c(c2)Cc2cc(S(=O)(=O)O)cc(c2O)Cc2cc(S(=O)(=O)O)cc(c2O)Cc2cc(S(=O)(=O)O)cc(c2O)C3)cc1 the Kd [1] was 1.86 µM, the Kd [2] was 23 µM and the IC50 [3] was 590 µM.
Molecule O=[N+]([O-])c1cc2c(O)c(c1)Cc1cc(S(=O)(=O)O)cc(c1O)Cc1cc(S(=O)(=O)O)cc(c1O)Cc1cc(S(=O)(=O)O)cc(c1O)C2 has a Kd [1] of 10 µM, a Kd [2] of 30 µM and an IC50 [3] greater than 5000 µM.
O=S(=O)(O)c1cc2c(O)c(c1)Cc1cc(S(=O)(=O)O)cc(c1O)Cc1cc(S(=O)(=O)O)cc(c1O)Cc1cc(Br)cc(c1O)C2 gave a Kd [1] of 0.7 µM, a Kd [2] of 13.3 µM and an IC50 [3] of 470 µM.
For N#Cc1ccc(-c2cc3c(O)c(c2)Cc2cc(S(=O)(=O)O)cc(c2O)Cc2cc(S(=O)(=O)O)cc(c2O)Cc2cc(S(=O)(=O)O)cc(c2O)C3)cc1, the Kd [1] was 0.88 µM, the Kd [2] was 11.3 µM and the IC50 [3] was 370 µM.
In the case of O=S(=O)(O)c1cc2c(O)c(c1)Cc1cc(S(=O)(=O)O)cc(c1O)Cc1cc(S(=O)(=O)O)cc(c1O)Cc1cc(-c3ccccc3)cc(c1O)C2, the Kd [4] is reported as 4.03 µM, the Kd [1] is reported as 0.75 µM and the Kd [2] is reported as 19 µM. The IC50 [3] was 510 µM and the Kd [5] was 51.4 µM.
Cc1ccc(-c2cc3c(O)c(c2)Cc2cc(S(=O)(=O)O)cc(c2O)Cc2cc(S(=O)(=O)O)cc(c2O)Cc2cc(S(=O)(=O)O)cc(c2O)C3)cc1 showed a Kd [1] of 0.34 µM, a Kd [2] of 2.7 µM and an IC50 [3] of 230 µM.
In the case of Cc1ccc(S(=O)(=O)Nc2cc3c(O)c(c2)Cc2cc(S(=O)(=O)O)cc(c2O)Cc2cc(S(=O)(=O)O)cc(c2O)Cc2cc(S(=O)(=O)O)cc(c2O)C3)cc1, the Kd [1] is reported as greater than 100 µM, the Kd [2] is reported as greater than 100 µM and the IC50 [3] is reported as greater than 2000 µM.
In the case of O=S(=O)(O)c1cc2c(O)c(c1)Cc1cc(S(=O)(=O)O)cc(c1O)Cc1cc(S(=O)(=O)O)cc(c1O)Cc1cc(S(=O)(=O)O)cc(c1O)C2, the Kd [1] is reported as 5.4 µM, the Kd [2] is reported as 220 µM and the IC50 [3] is reported as 2500 µM.
